Reference: ChEMBL document CHEMBL1143148, “Influence of heterocyclic and oxime-containing farnesol analogs on quorum sensing and pathogenicity in Candida albicans” (Bioorg Med Chem, 2008)
Calls of active or inactive are those of the source. The rule behind the calls is not given here.

What was measured:
Candida albicans [1] = assay: Effect on quorum sensing in Candida albicans assessed as inhibition of germ tube formation; type: functional, organism-based
In short: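 Undifferentiated C. albicans cells inoculated to a final 1–2 × 10⁷ cells/ml in 2.5 mM N-acetyl glucosamine buffered to pH 7. Incubated 4 h at 37 °C with shaking at 200 rpm. Percentage of cells forming germ tubes then scored and inhibition relative to untreated cells taken. Triplicate readings.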

Candida albicans [2] = assay: Effect on rate of cell growth in Candida albicans at > 100 uM; type: functional, organism-based
Mus musculus = assay: Toxicity against ip dosed mouse after 14 days; type: organism-based; settings: in vivo, 336 h
Candida albicans [3] = assay: Enhancement of pathogen virulence in Candida albicans A72 infected mouse model of disseminated candidiasis assessed as mortality at 20 mM, ip after 60 hrs of infection relative to control; type: functional, organism-based
In short: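 Mice inoculated by tail vein with C. albicans A72 at 5 · 10⁶ or 2 · 10⁶ cells, 45 mice per inoculum, split into 3 groups of 15. Each group received IP 1 ml of either 0.5% Tween 80 in saline (control) or a 20 mM analog solution in 0.5% Tween 80 in sterile nonpyrogenic saline. Mortality was followed over time.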

Candida albicans [4] = assay: Protection against Candida albicans A72 infected mouse model of disseminated candidiasis assessed as mortality at 20 mM, ip; type: functional, organism-based
In short: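 Mice inoculated by tail vein with C. albicans A72 at 5 × 10⁶ or 2 × 10⁶ cells, 15 per group. Each got 1 ml IP of a 20 mM analog solution in 0.5% Tween 80 in saline, or a vehicle control injection. Mortality followed over time.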

IC50 (Candida albicans [1])	SMILES	Activity (Candida albicans [2])	Activity (Mus musculus)	Activity (Candida albicans [3])	Activity (Candida albicans [4])
> 50 µM	CC(C)=CCC/C(C)=C/Cc1nnn[nH]1	inactive	–	–	–
3 µM	CCCCCCCCCc1nnn[nH]1	inactive	Non-toxic	–	–
10 µM	CC(C)=C/C=C/C(C)=C/C=C/C(C)=C/C=N/O	inactive	–	–	–
5 µM	CC(C)=CCC/C(C)=C/CC/C(C)=C/C=N/O	inactive	Toxic	–	–
≥ 100 µM	CO/N=C/C=C(\C)CC/C=C(\C)CCC=C(C)C	inactive	–	–	–
10 µM	C(=C\c1nn[nH]n1)/c1ccccc1	inactive	–	–	–
1 µM	CC(C)=CCC/C(C)=C/CCc1c[nH]nn1	–	–	–	–
> 50 µM	CC(C)=CCC/C(C)=C/CSc1nn[nH]n1	–	–	–	–
> 50 µM	CC(C)=CCC/C(C)=C/CSc1ncc[nH]1	–	–	–	–
1 µM	CC(C)=CCC/C(C)=C/CC/C(C)=C/CO [FARNESOL]	inactive	Non-toxic	–	–
3 µM	CC(C)=CCC/C(C)=C/CSc1c[nH]nn1	–	–	–	–
1 µM	CC(C)=CCC/C(C)=C/CSc1nc[nH]n1	–	Non-toxic	–	inactive

SMILES	IC50 (Candida albicans [1])	Activity (Candida albicans [2])	Activity (Mus musculus)	Activity (Candida albicans [3])	Activity (Candida albicans [4])
CC(C)=CCC/C(C)=C/CCc1nnn[nH]1	7 µM	inactive	Non-toxic	Active	inactive
